According to paper PMC3983390 (Journal of medicinal chemistry, 2014):
Like-named read-outs stand apart in the source and are kept apart here. One block for each compound: values may come before it.

Tests used:
[1] = DPPH radical scavenging assay; details: 20 to 250 μM drug, 200 μM DPPH, methanol, 30 °C, 25 min; Figure 2
Summary of the method: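 Test compound in methanol as 20–250 μM solutions (before mixing), combined 1:1 with 200 μM methanolic DPPH. Plate shaken at 30 °C for 25 min. Controls were methanol plus DPPH, with methanol alone as background and ascorbic acid as standard. Absorbance read at 517 nm. % scavenging = (A control − A sample)/A control × 100.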

reserpine-treated rats = test: Reversal of reserpine-induced hypolocomotion in rats; assay type: in vivo, rat; details: for reversal of akinesia (locomotor activity) in reserpine-treated rats: i.p., in DI water, 18 h after reserpine 5 mg/kg s.c.
Summary of the method: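 Male Sprague–Dawley rats (220–225 g) anaesthetised with isoflurane and given reserpine 5.0 mg/kg s.c. (acetic acid diluted in 5.5% glucose) or saline 18 h beforehand. After 1 h chamber acclimatisation, test compound (in water) given i.p. at 5 μmol/kg; reference agonist given s.c. Horizontal activity counted from infrared beam breaks for 6 h in 30-min bins. n = 4; mean ± SEM; one-way ANOVA with Dunnett vs saline controls.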

6-OHDA lesioned rats = test: In vivo rotational experiment with 6-OHDA unilaterally lesioned rats; design: species or system rat; details: for rotational activity in 6-OHDA lesioned rats / duration of rotation / total number of rotations: i.p.
Summary of the method: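 Rats (290–320 g) with a unilateral 6-OHDA lesion of the left medial forebrain bundle. Lesion confirmed by apomorphine challenges, including 0.05 mg/kg at 21 days post-lesion with contralateral rotations counted for 30 min. Test compound given i.p. at 5 or 10 μmol/kg; controls were vehicle and apomorphine reference. Contralateral (clockwise) rotations counted in harnessed rotometry chambers from dosing, in 30-min bins, over 7–12 h.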

MN9D cells = test: Neuroprotection against MPP+ toxicity in dopaminergic MN9D cells; assay type: cell-based, mouse; details: 1 h pretreatment, then cotreatment with 100 μM MPP+ for 24 h; MTT
Summary of the method: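 MN9D cells (mouse mesencephalic neuron × N18TG2 hybridoma) grown on poly-L-lysine in high-glucose DMEM with 10% serum and penicillin/streptomycin, 37 °C, 5% CO2. Seeded at 1 × 10^4 cells/well and equilibrated 40 h. Pretreated 1 h with test compound (0.001–20 μM; DMSO stock), then MPP+ added to 100 μM final for 24 h; controls 0.01% DMSO. MTT (0.5 mg/mL final) 3 h; formazan dissolved in DMSO/methanol 1:1; A570 minus A690. Three independent experiments, 4–6 replicates, mean ± SD; one-way ANOVA with Tukey vs MPP+.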

rD2L receptor = rD2L receptor (Rattus norvegicus, UniProt P61169); details: read-out: Ki (nM), rD2L [3H]spiroperidol; HEK-293 cells; from previous ref 44; cited from earlier work
rD2L receptor, sequence (P61169 whole entry): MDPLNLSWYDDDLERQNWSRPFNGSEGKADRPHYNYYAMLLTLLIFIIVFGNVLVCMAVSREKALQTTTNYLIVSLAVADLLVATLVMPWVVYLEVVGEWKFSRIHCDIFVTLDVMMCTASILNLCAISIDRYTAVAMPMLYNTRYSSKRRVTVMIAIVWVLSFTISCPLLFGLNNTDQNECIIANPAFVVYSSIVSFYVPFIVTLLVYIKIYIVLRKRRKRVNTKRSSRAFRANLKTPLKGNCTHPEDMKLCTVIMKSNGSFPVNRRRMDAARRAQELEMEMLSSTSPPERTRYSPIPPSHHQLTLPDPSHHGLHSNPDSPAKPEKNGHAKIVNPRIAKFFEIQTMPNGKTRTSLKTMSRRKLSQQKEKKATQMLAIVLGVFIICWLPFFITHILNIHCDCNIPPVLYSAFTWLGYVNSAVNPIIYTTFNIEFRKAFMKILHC

rD3 receptor = rD3 receptor (Rattus norvegicus, UniProt P19020); details: read-out: Ki (nM), rD3 [3H]spiroperidol; HEK-293 cells; from previous ref 44; cited from earlier work
rD3 receptor, sequence (P19020 whole entry): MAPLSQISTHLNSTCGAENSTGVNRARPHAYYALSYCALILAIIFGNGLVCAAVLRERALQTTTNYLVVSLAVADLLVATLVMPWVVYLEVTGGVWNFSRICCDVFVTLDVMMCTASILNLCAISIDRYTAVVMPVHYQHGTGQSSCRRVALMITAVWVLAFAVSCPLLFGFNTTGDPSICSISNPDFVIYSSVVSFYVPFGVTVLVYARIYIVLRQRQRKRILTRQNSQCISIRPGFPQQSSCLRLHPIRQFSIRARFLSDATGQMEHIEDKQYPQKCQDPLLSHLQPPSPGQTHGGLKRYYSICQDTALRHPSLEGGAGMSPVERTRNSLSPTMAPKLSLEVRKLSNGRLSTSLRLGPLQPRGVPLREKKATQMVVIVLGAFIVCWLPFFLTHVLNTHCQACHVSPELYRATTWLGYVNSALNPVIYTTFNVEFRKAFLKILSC

hD2 receptor [2] = target: T1, hD2 receptor (Homo sapiens, UniProt P14416); details: GTPγS, compared with Emax of DA; cited from earlier work
T1 sequence (P14416 whole entry): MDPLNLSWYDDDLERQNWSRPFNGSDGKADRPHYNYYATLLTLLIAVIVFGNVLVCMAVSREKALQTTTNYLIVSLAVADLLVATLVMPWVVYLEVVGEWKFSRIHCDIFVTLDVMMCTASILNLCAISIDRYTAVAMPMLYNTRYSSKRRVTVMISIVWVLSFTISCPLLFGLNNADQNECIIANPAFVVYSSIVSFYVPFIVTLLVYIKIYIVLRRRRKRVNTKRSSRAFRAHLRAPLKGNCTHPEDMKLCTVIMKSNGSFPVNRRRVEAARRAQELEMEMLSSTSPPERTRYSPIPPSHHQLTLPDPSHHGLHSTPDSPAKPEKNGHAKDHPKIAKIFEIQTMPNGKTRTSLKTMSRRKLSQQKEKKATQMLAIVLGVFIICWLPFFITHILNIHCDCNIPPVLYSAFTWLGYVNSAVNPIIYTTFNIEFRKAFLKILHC

hD3 receptor [3] = target: T2, hD3 receptor (Homo sapiens, UniProt P35462); details: GTPγS, compared with Emax of DA; cited from earlier work
T2 sequence (P35462 whole entry): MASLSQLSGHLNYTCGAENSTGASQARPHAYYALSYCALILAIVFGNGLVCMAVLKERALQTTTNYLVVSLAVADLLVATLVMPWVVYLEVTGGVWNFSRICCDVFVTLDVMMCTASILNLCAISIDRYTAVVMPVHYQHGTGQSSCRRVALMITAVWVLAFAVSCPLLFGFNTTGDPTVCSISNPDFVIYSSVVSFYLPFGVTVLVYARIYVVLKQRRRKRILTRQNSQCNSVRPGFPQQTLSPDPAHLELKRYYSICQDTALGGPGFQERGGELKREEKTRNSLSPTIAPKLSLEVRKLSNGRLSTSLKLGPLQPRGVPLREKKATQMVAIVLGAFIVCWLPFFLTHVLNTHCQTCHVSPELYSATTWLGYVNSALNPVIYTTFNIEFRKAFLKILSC

hD2 receptor [4] = target: T1, hD2 receptor; test: Stimulation of [35S]GTPγS binding to hD2 receptors expressed in CHO cells; assay type: biochemical; details: compared with Emax of DA
hD3 receptor [5] = target: T2, hD3 receptor; test: Stimulation of [35S]GTPγS binding to hD3 receptors expressed in CHO cells; assay type: biochemical; details: for agonist type at D3 receptor: GTPγS, compared with Emax of DA

Compound: CCCN(CCN1CCN(c2ccc(-c3cccc(O)c3)cc2)CC1)[C@H]1CCc2c(O)cccc2C1 [(−)-11, (S)-6-((2-(4-(3′-Hydroxybiphenyl-4-yl)piperazin-1-yl)ethyl)-(propyl)amino)-5,6,7,8-tetrahydronaphthalen-1-ol]
DPPH radical scavenging (antioxidant) activity [1]: less antioxidant activity in this assay than (−)-9b

Compound: CCCN(CCN1CCN(c2ccc(-c3ccccc3)cc2)CC1)[C@H]1CCc2nc(N)sc2C1 [Compound 1a, (−)-N6-(2-(4-(Biphenyl-4-yl)piperazin-1-yl)-ethyl)-N6-propyl-4,5,6,7-tetrahydrobenzo[d]thiazole-2,6-diamine]
reversal of akinesia (locomotor activity) in reserpine-treated rats (reserpine-treated rats; 5 μmol/kg): failed to produce any significant effect in reversing akinesia
reversal of akinesia in reserpine-treated rats (reserpine-treated rats; dissolved in 10% beta-hydroxy cyclodextrin solution, 5 μmol/kg i.p.): more effective
rotational activity in 6-OHDA lesioned rats (6-OHDA lesioned rats): failed to show any in vivo activity
protection of MN9D cells from MPP+ induced toxicity (MN9D cells): able to protect the MN9D cells in a dose-dependent manner
Ki (rD2L receptor): 186 ± 34 nM
Ki (rD3 receptor): 2.1 ± 0.34 nM
agonist type at D2 receptor (hD2 receptor [2]): full agonist
agonist type at D3 receptor (hD3 receptor [3]): full agonist

agonist type at D2 receptor (hD2 receptor [4]): full agonist
less potent at D3 receptor in comparison to 1a (hD3 receptor [5]; GTPγS EC50): 2 fold
agonist type at D3 receptor (hD3 receptor [5]): partial agonist
Compound: CCCN(CCN1CCN(c2ccc(-c3cccc(OC)c3)cc2)CC1)[C@H]1CCc2nc(N)sc2C1 [Compound (−)-8b, (S)-N6-(2-(4-(3′-Methoxybiphenyl-4-yl)piperazin-1-yl)ethyl)-N6-propyl-4,5,6,7-tetrahydrobenzo[d]thiazole-2,6-diamine]
reversal of akinesia (locomotor activity) in reserpine-treated rats (reserpine-treated rats; 5 μmol/kg): highly efficacious in reversing akinesia
duration of rotation (6-OHDA lesioned rats; 5 μmol/kg): more than 7 h
total number of rotations (6-OHDA lesioned rats; 5 μmol/kg): 3333 rotations
duration of rotation (6-OHDA lesioned rats; 10 μmol/kg): more than 10 h
total number of rotations (6-OHDA lesioned rats; 10 μmol/kg): 5866 rotations
rotational activity in 6-OHDA lesioned rats (6-OHDA lesioned rats): produced potent rotational activity in a dose-dependent manner
protection of MN9D cells from MPP+ induced toxicity (MN9D cells): did not show any neuroprotection

agonist type at D2 receptor (hD2 receptor [4]): full agonist
increase in D3 functional potency in comparison to 1a (hD3 receptor [5]; GTPγS EC50): 15 fold
increase in functional selectivity (D2/D3) in comparison to 1a (hD3 receptor [5]; GTPγS EC50 ratio): 7 fold
agonist type at D3 receptor (hD3 receptor [5]): full agonist
Compound: CCCN(CCN1CCN(c2ccc(-c3cccc(O)c3)cc2)CC1)[C@H]1CCc2nc(N)sc2C1 [Compound (−)-9b, (S)-4′-(4-(2-((2-Amino-4,5,6,7-tetrahydrobenzo[d]thiazol-6-yl)(propyl)amino)ethyl)piperazin-1-yl)biphenyl-3-ol]
reversal of akinesia (locomotor activity) in reserpine-treated rats (reserpine-treated rats; 5 μmol/kg): highly efficacious in reversing akinesia
duration of rotation (6-OHDA lesioned rats; 5 μmol/kg): more than 7 h
total number of rotations (6-OHDA lesioned rats; 5 μmol/kg): 1839 rotations
duration of rotation (6-OHDA lesioned rats; 10 μmol/kg): more than 10 h
total number of rotations (6-OHDA lesioned rats; 10 μmol/kg): 2653 rotations
rotational activity in 6-OHDA lesioned rats (6-OHDA lesioned rats): produced potent rotational activity in a dose-dependent manner
protection of MN9D cells from MPP+ induced toxicity (MN9D cells): able to protect the MN9D cells in a dose-dependent manner

Compound: CN1CCc2cccc3c2[C@H]1Cc1ccc(O)c(O)c1-3 [apomorphine, reference compound]
average contralateral rotation (6-OHDA lesioned rats; apomorphine 0.05 mg/kg, 21 days postlesion, recorded for 30 min): > 250

Compound: O=C1O[C@H]([C@@H](O)CO)C(O)=C1O [ascorbic acid]
DPPH radical scavenging (antioxidant) activity [1]: inhibited DPPH radical activity dose dependently

Compound: CCCN(CCC)CCc1cccc2c1CC(=O)N2 [ropinirole, Ropinirole, reference compound]
DPPH radical scavenging (antioxidant) activity [1]: poor activity
duration of action in reserpine-treated rats (reserpine-treated rats; 5 μmol/kg, s.c., compared to the test compounds): much shorter duration of action
duration of action in 6-OHDA lesioned rats (6-OHDA lesioned rats; 10 μmol/kg): much shorter duration of action
